An excerpt weighted towards active compounds, which were near 1.2% of everything screened.
PREPL inhibitor: inhibitors of human prolyl oligopeptidase-like enzyme PREPL; recombinant PREPL, fluorescence polarization activity-based probe; inhibition, % at 5.96 µM; Q4J6C6; AID 2751; 320,000 compounds, 0.68% hits;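 also: 0% = enzyme with DMSO and 100% = wells lacking enzyme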
IDE cell inh: inhibitors of human insulin-degrading enzyme in cells. P14735. HEK cells, FAbetaB cleavage, fluorescence polarization. inhibition, % at 5.59 µM. 320,000 compounds, 0.41% hits;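 active = percent inhibition above the average of all tested compounds plus 3 SD, set per screening campaign, cut at about 16% in these data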;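 also: IDE supplied by intact live HEK cells; FP after avidin binding of uncleaved biotin substrate so inhibition keeps polarization high; 0% = DMSO wells and 100% = 60 µM reference IDE inhibitor Ii1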
Target sequence (P14735 whole entry, looked up): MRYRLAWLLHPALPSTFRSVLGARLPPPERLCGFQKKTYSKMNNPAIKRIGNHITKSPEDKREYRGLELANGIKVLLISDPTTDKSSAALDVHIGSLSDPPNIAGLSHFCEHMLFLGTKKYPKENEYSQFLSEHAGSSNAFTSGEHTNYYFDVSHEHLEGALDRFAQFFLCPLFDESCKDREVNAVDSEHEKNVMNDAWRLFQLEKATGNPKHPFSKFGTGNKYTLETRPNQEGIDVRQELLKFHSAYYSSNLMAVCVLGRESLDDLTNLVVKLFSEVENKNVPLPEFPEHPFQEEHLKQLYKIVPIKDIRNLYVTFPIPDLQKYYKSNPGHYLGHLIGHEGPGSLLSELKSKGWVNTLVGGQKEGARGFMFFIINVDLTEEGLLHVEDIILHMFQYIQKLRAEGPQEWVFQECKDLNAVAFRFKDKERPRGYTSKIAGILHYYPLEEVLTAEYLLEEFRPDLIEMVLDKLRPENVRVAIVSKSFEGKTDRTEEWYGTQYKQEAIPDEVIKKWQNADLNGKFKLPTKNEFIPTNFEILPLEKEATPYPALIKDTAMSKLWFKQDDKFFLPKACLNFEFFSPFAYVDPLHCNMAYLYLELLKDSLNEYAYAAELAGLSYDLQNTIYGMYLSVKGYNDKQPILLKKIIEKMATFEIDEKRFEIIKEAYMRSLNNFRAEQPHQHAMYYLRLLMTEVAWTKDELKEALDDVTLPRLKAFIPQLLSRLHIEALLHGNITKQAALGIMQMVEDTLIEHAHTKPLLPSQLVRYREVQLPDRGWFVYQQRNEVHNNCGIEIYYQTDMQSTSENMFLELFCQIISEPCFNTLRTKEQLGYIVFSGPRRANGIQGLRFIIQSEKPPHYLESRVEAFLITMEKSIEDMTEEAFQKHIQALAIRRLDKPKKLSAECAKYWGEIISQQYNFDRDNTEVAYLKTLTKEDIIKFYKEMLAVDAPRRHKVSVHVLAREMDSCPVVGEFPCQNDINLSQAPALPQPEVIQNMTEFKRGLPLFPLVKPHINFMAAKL
IDE cell activ: boosts human insulin-degrading enzyme activity in HEK cells. P14735. FAbeta-B cleavage, fluorescence polarization; 0% vehicle, 100% cell-free pure enzyme wells. activation, % at 5.96 µM. 340,000 compounds, 0.073% hits. AID 493087;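 active = activation above the mean of all tested compounds plus 3 SD, set per screening campaign, cut at about 17% in these data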
ASAP1 GAP inh: ASAP1 ArfGAP inhibition | ASAP1-stimulated ARF1 GTP hydrolysis, GDP FP detection | inhibition, % at 16.5 µM | 360,000 compounds, 0.19% hits; in the data active = inhibition above about 25%;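 also: 0% = vehicle with enzyme and substrate and 100% = no enzyme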
ARFGAP1 inhibitor: inhibitors of rat ARFGAP1 | Arfgap1-stimulated ARF1 GTP hydrolysis, GDP FP detection | 360,000 compounds, 0.26% hits | inhibition, % at 16.5 µM | AID 651572 | Q62848;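 active = inhibition above a per-plate limit, mean inhibition of low control wells plus 3 SD, cut at about 25% in these data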;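 also: 0% = DMSO wells with enzyme and 100% = wells lacking Arfgap1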
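Material: rat Arfgap1 catalytic domain, aa 1-136; also added: human ARF1(Δ1-17)-GTP substrate; compound dosing: one concentration, 16.5 µM, DMSO 1.26%; incubation: GTP hydrolysis reaction 2 h at 25 °C; measured by: Tracer-displacement fluorescence polarization with EDTA stop, 620/688 nm; evaluation: % inhibition from polarization; repeats: one replicate per compound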
PREPL confirm: confirmation of human PREPL enzyme inhibitors; 2,000 compounds, 67% hits; inhibition, % at 5.96 µM; shares compounds with PREPL inhibitor; recombinant PREPL, fluorescence polarization activity probe;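 also: 0% = protein with DMSO and 100% = wells lacking protein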
Numbers without * were called inactive. Rule as the data show it, unless noted: active = inhibition above about 43%; inactive = the rest.

For O=C(Nc1cccc(-c2nnc(-c3ccco3)o2)c1)c1ccccc1 the results were PREPL inhibitor -21, IDE cell inh -3, ASAP1 GAP inh 7 and ARFGAP1 inhibitor -7.
For COc1cccc(N=Cc2c[nH][nH]c2=O)c1 the results were PREPL inhibitor 14, IDE cell inh 1, IDE cell activ 2, ASAP1 GAP inh -6 and ARFGAP1 inhibitor -10.
COc1ccc(Nc2nc(N3CCCCC3)c3ccccc3n2)cc1 was read as PREPL inhibitor 60*, IDE cell inh 2, IDE cell activ 0, ASAP1 GAP inh -1, ARFGAP1 inhibitor 0 and PREPL confirm 43.
O=C(Cc1ccccc1)Nc1cccc(N2CCCC2)c1 was read as PREPL inhibitor 51*, IDE cell inh 2, IDE cell activ 2, ASAP1 GAP inh 5, ARFGAP1 inhibitor 5 and PREPL confirm 19.
CCCN1C(=O)C(=O)N(CC(=O)N2c3ccccc3NC(=O)CC2C)C1=O (configuration not stated) was read as ASAP1 GAP inh -1 and ARFGAP1 inhibitor 0.
`CCn1c(CSc2nnc(-c3ccoc3C)n2C)nc2cc(S(=O)(=O)N(C)C)ccc21` gave PREPL inhibitor 6, IDE cell inh 1, IDE cell activ 2, ASAP1 GAP inh -9 and ARFGAP1 inhibitor 5.
C=CCNC(=O)/C(C#N)=C/c1c(N2CCN(c3ccc(OC)cc3)CC2)nc2c(C)cccn2c1=O was read as PREPL inhibitor 57*, IDE cell inh 3, IDE cell activ -2, ASAP1 GAP inh 6, ARFGAP1 inhibitor 6 and PREPL confirm 50*.
Screening CC(C)C[C@@H]1CN=C(N)N1C[C@@H]1CCCN1C[C@@H](C(C)C)N1C[C@@H](Cc2ccccc2)N(CCc2ccc(Cl)c(Cl)c2)C1=N returned PREPL inhibitor 70*, IDE cell inh -1, IDE cell activ 6, ASAP1 GAP inh 2, ARFGAP1 inhibitor 5 and PREPL confirm 64*.
For COc1cc(C2NCCc3c2[nH]c2ccccc32)ccc1OC(C)C (configuration not stated) the results were PREPL inhibitor 44*, IDE cell inh 4, ASAP1 GAP inh 11, ARFGAP1 inhibitor 11 and PREPL confirm 41.
Screening CC(C)C[C@@H](C(=O)NCc1ccco1)N1C(=O)N2CCc3c([nH]c4ccccc34)[C@@]2(C)C1=O returned PREPL inhibitor 6, IDE cell inh -1, IDE cell activ 1, ASAP1 GAP inh 14 and ARFGAP1 inhibitor -11.
O=C(Nc1ccc(Br)cc1)c1cc([N+](=O)[O-])cc([N+](=O)[O-])c1 was read as PREPL inhibitor 24, IDE cell inh -3, IDE cell activ 5, ASAP1 GAP inh 6 and ARFGAP1 inhibitor 5.
`CCN(CC)c1ccc(-c2nn3c(-c4ccccc4OC)nnc3s2)cc1` gave PREPL inhibitor 57*, IDE cell inh 5, IDE cell activ -2 and PREPL confirm 39.
Screening COc1cccc(/C=N/Nc2ccc([N+](=O)[O-])cn2)c1O returned PREPL inhibitor 56*, IDE cell inh 2, IDE cell activ 6, ASAP1 GAP inh 14, ARFGAP1 inhibitor 10 and PREPL confirm 18.
Screening Cc1cc(N2CCN(C(=O)Nc3ccc(F)cc3F)CC2)c2ccccc2n1 returned PREPL inhibitor 10, IDE cell inh 3 and IDE cell activ -5.
Cc1ccc(S(=O)(=O)Nc2ccccc2-c2ccccc2NS(=O)(=O)c2ccc(C)cc2)cc1 was read as PREPL inhibitor 1, IDE cell inh 4, IDE cell activ 0, ASAP1 GAP inh -14 and ARFGAP1 inhibitor -8.
`CCOc1cc(N2CCOCC2)c(OCC)cc1NC(=O)CN1C(=O)NC(Cc2ccccc2)C1=O` (configuration not stated) gave PREPL inhibitor 54*, IDE cell inh -1, IDE cell activ 0, ASAP1 GAP inh -2, ARFGAP1 inhibitor 12 and PREPL confirm 56*.
O=Cc1ccccc1OCCOc1ccc([N+](=O)[O-])cc1 was read as PREPL inhibitor 43*, IDE cell inh -6, IDE cell activ 3, ASAP1 GAP inh 1, ARFGAP1 inhibitor 5 and PREPL confirm 40.
Screening C[n+]1c(-c2ccccc2)sc([S-])c1-c1ccccc1 returned PREPL inhibitor 57*, IDE cell inh 3, ASAP1 GAP inh 5, ARFGAP1 inhibitor 0 and PREPL confirm 69*.
For CC(C)(C)NC(=S)Nc1ccc(Br)cc1 the results were PREPL inhibitor 14, IDE cell inh 7, IDE cell activ -1, ASAP1 GAP inh 5 and ARFGAP1 inhibitor 11.
`NC(=O)c1cccnc1OCC(F)(F)F` gave PREPL inhibitor -1, IDE cell inh -1, IDE cell activ 1, ASAP1 GAP inh 3 and ARFGAP1 inhibitor 4.
For C#CCOCCOCCOCCNc1nc(N2CCN(C(=O)[C@H](CCCCN)n3cc([C@@H](N)C(C)CC)nn3)CC2)nc(N2CCN(C(=O)[C@H](Cc3cc4ccccc4[nH]3)n3cc([C@@H](N)CC(C)C)nn3)CC2)n1 (some centres not stated) the results were PREPL inhibitor 58*, IDE cell inh 6, IDE cell activ 4 and PREPL confirm 58*.
Cc1cccc(CCN2CCN=C2Nc2ccccc2)c1 was read as PREPL inhibitor 12, IDE cell inh 1, IDE cell activ -1, ASAP1 GAP inh -5 and ARFGAP1 inhibitor -3.
COc1cccc(CCNC(=O)C2CCC(=O)N(C3CC3)C2)c1OC (configuration not stated) was read as IDE cell activ -3, ASAP1 GAP inh 14 and ARFGAP1 inhibitor 6.
For O=C(CSc1nc2ccc(NC(=O)c3ccccc3C(=O)O)cc2s1)Nc1ccc(F)c([N+](=O)[O-])c1 the results were PREPL inhibitor 51*, IDE cell inh -2, IDE cell activ 10, ASAP1 GAP inh 14, ARFGAP1 inhibitor 14 and PREPL confirm 14.
C#CCOCCOCCOCCNc1nc(N2CCN(C(=O)[C@H](CCC(=O)O)n3cc(C(N)Cc4ccc(O)cc4)nn3)CC2)nc(N2CCN(C(=O)[C@H](Cc3cc4ccccc4[nH]3)n3cc(C(N)CC(C)C)nn3)CC2)n1 (some centres not stated) was read as PREPL inhibitor 46*, IDE cell inh -2 and PREPL confirm 38.
For Cc1ccc(C)c(Nc2cc(C)nc3ccccc23)c1 the results were PREPL inhibitor 44*, IDE cell inh 4, IDE cell activ 1, ASAP1 GAP inh 12, ARFGAP1 inhibitor 5 and PREPL confirm 38.
Screening Cc1cc(C)n2nc(/C(C#N)=C/c3ccccn3)c(C#N)c2n1 returned PREPL inhibitor 65*, IDE cell inh 11, IDE cell activ 1, ASAP1 GAP inh -8, ARFGAP1 inhibitor -9 and PREPL confirm 16.
`C#CCOCCOCCOCCNc1nc(N2CCN(C(=O)C(Cc3ccc(O)cc3)n3cc(C(N)CC(C)C)nn3)CC2)nc(N2CCN(C(=O)C(Cc3cc4ccccc4[nH]3)n3cc(C(N)Cc4ccc(O)cc4)nn3)CC2)n1` (configuration not stated) gave PREPL inhibitor 52*, IDE cell inh 0 and PREPL confirm 51*.
`Nc1[nH]n2c(=O)c3c(nc2c1N=Nc1ccccc1)CCCC3` gave PREPL inhibitor 64*, IDE cell inh 3, IDE cell activ 7, ASAP1 GAP inh -11, ARFGAP1 inhibitor -1 and PREPL confirm 60*.

Screening results from PubChem BioAssay.
